According to ChEMBL document CHEMBL3351281, “1,3,4-Oxadiazole-containing histone deacetylase inhibitors: anticancer activities in cancer cells” (J Med Chem, 2014):
Blank lines part the entries; values can stand above or below the compound they belong to. Active and inactive are the calls of the source. No cut-off for these calls is given here.

Columns and labels:
[1] = biological target: Histone deacetylase 1 (Homo sapiens, UniProt Q13547); assay: Inhibition of human recombinant HDAC1 using histone H3 substrate pre-incubated at room temperature for 15 mins before substrate addition by fluorimetric assay
[2] = biological target: Histone deacetylase 4 (Homo sapiens, UniProt P56524); assay: Inhibition of human recombinant HDAC4 using non-histone trifluoroacetyl lysine substrate pre-incubated at room temperature for 15 mins before substrate addition by fluorimetric assay
[3] = biological target: T1, Protein deacetylase HDAC6 (Homo sapiens, UniProt Q9UBN7); assay: Inhibition of human recombinant HDAC6 pre-incubated at room temperature for 15 min before substrate addition by fluorimetric assay
T1 sequence (Q9UBN7 whole entry): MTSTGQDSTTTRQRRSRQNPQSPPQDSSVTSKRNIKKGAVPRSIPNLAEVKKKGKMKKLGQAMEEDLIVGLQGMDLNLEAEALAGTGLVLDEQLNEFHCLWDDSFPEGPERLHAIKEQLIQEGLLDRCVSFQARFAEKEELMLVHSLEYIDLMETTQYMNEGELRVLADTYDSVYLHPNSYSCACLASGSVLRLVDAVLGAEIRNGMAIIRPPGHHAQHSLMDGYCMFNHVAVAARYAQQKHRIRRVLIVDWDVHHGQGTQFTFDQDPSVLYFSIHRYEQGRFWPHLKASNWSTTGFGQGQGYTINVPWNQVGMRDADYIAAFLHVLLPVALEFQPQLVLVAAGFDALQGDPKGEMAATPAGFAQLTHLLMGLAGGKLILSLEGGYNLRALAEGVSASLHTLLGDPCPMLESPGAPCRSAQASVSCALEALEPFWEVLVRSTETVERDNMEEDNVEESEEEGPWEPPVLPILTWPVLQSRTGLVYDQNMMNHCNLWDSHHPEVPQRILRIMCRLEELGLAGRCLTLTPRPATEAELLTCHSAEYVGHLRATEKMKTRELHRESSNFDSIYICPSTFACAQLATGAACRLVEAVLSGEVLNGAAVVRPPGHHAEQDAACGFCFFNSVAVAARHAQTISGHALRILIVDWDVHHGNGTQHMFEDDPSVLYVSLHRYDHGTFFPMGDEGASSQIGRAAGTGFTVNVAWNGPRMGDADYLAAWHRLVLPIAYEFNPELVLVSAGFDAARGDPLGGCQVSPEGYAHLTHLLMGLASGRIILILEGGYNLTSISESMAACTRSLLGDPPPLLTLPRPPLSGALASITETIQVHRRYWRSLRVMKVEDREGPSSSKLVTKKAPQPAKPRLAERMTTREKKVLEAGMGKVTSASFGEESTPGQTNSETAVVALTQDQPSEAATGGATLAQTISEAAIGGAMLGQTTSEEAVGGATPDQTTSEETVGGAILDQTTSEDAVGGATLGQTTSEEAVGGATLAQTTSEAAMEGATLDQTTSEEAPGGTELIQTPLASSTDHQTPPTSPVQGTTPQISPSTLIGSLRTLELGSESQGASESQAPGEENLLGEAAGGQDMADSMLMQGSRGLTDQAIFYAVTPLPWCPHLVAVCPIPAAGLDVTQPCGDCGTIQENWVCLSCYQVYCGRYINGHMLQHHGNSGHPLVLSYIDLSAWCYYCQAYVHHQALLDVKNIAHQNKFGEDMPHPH

[4] = tested on: U-937; assay: Induction of granulocytic differentiation in human U937 cells assessed as increase in CD11c expression after 48 hrs by FACS method; assay type: functional, cell-based
In short: (§1)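 Granulocytic differentiation in U937 cells at 0.1, 1, 5, 10 and 25 μM for 24 and 48 h, with reference drugs at 5 μM as positive controls. Read-out was the percentage of CD11c-positive, propidium iodide-negative cells.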

[5] = tested on: U-937; assay: Induction of cell cycle arrest in human U937 cells assessed as accumulation at S phase at 0.1 to 25 uM after 48 hrs by propidium iodide staining based FACS method; assay type: functional
In short: (§2)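 U937 cells treated at 0.1, 1, 5, 10 and 25 μM for 24 and 48 h, with reference drugs at 5 μM as positive controls. Cell-cycle distribution measured, with accumulation in S phase scored.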

[6] = tested on: U-937; assay: Induction of cell cycle arrest in human U937 cells assessed as accumulation at S phase at 1 uM after 48 hrs by propidium iodide staining based FACS method; assay type: functional; in short: as §2
[7] = tested on: U-937; assay: Induction of apoptosis in human U937 cells assessed as accumulation at pre-G1 phase after 48 hrs by propidium iodide staining based FACS method; assay type: functional, cell-based
In short: (§3)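 U937 cells exposed to 0.1, 1, 5, 10 and 25 μM for 24 and 48 h. Reference drugs at 5 μM served as positive controls. Apoptosis taken as the percentage of cells in the pre-G1 peak.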

[8] = tested on: U-937; assay: Induction of granulocytic differentiation in human U937 cells assessed as increase in CD11c expression at 5 uM after 48 hrs by FACS method; assay type: functional; in short: as §1
[9] = tested on: M14; assay: Antiproliferative activity against human M14 cells after 48 hrs by MTT assay; assay type: functional, cell-based; details: M14, 48 h
In short: (§4)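 Solid tumour cells grown in RPMI with 10% fetal calf serum and penicillin. Exponentially growing cells seeded in sextuplicate in 96-well plates (3 × 10³ cells/well), treated 24 h later at 1 to 50 μM for 48 h. Viability read by MTT.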

[10] = Antiproliferative activity against human SANTO cells after 48 hrs by MTT assay; assay type: functional, cell-based; in short: as §4
[11] = tested on: A549; assay: Antiproliferative activity against human A549 cells after 48 hrs by MTT assay; assay type: functional, cell-based; details: A549, 48 h; in short: as §4
[12] = Antiproliferative activity against human HCT116 cells after 48 hrs by MTT assay; assay type: functional, cell-based; details: HCT-116, 48 h; in short: as §4
[13] = tested on: SW-620; assay: Antiproliferative activity against human SW620 cells after 48 hrs by MTT assay; assay type: functional, cell-based; details: SW-620, 48 h; in short: as §4
[14] = tested on: HCC1937; assay: Antiproliferative activity against human HCC1937 cells after 48 hrs by MTT assay; assay type: functional, cell-based; details: HCC1937, 48 h; in short: as §4
[15] = tested on: MDA-MB-468; assay: Antiproliferative activity against human MDA-MB-468 cells after 48 hrs by MTT assay; assay type: functional, cell-based; details: MDA-MB-468, 48 h; in short: as §4
[16] = tested on: U2OS; assay: Antiproliferative activity against human U2OS cells after 48 hrs by MTT assay; assay type: functional, cell-based; in short: as §4
[17] = Antiproliferative activity against human U937 cells after 48 hrs by Cell Titer GLo Assay; assay type: functional, cell-based; details: U-937, 48 h
In short: (§5)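 AML cells grown in RPMI with 10% fetal calf serum, antibiotics, amphotericin-B, 10 mM HEPES and 2 mM glutamine, kept at 200 000 cells/mL. Exponentially growing cells seeded in duplicate in 6-well plates (2 × 10⁵ cells/well), treated 24 h later at 1 to 50 μM for 48 h. Viability by Cell Titer GLo.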

[18] = Antiproliferative activity against human HL60 cells after 48 hrs by Cell Titer GLo Assay; assay type: functional, cell-based; details: HL-60, 48 h; in short: as §5
[19] = tested on: HEL; assay: Antiproliferative activity against human HEL cells after 48 hrs by Cell Titer GLo Assay; assay type: functional, cell-based; in short: as §5
[20] = Antiproliferative activity against human KG1 cells after 48 hrs by Cell Titer GLo Assay; assay type: functional, cell-based; details: KG-1, 48 h; in short: as §5
[21] = tested on: MOLM-13; assay: Antiproliferative activity against human MOLM13 cells after 48 hrs by Cell Titer GLo Assay; assay type: functional, cell-based; details: MOLM-13, 48 h; in short: as §5
[22] = cells; assay type: functional; details: Homo sapiens, U-937, 24 h
[23] = tested on: U-937; assay: Induction of apoptosis in human U937 cells assessed as accumulation at pre-G1 phase at 25 uM after 48 hrs by propidium iodide staining based FACS method; assay type: functional; in short: as §3
[24] = tested on: U-937; assay: Induction of apoptosis in human U937 cells assessed as accumulation at pre-G1 phase at 5 uM after 48 hrs by propidium iodide staining based FACS method; assay type: functional; in short: as §3
[25] = tested on: U-937; details: Homo sapiens, at 2.5 µM
[26] = tested on: U-937; assay: Induction of cell cycle arrest in human U937 cells assessed as accumulation at S phase at 5 uM after 48 hrs by propidium iodide staining based FACS method; assay type: functional; in short: as §2

Histone deacetylase 4, sequence (P56524 whole entry): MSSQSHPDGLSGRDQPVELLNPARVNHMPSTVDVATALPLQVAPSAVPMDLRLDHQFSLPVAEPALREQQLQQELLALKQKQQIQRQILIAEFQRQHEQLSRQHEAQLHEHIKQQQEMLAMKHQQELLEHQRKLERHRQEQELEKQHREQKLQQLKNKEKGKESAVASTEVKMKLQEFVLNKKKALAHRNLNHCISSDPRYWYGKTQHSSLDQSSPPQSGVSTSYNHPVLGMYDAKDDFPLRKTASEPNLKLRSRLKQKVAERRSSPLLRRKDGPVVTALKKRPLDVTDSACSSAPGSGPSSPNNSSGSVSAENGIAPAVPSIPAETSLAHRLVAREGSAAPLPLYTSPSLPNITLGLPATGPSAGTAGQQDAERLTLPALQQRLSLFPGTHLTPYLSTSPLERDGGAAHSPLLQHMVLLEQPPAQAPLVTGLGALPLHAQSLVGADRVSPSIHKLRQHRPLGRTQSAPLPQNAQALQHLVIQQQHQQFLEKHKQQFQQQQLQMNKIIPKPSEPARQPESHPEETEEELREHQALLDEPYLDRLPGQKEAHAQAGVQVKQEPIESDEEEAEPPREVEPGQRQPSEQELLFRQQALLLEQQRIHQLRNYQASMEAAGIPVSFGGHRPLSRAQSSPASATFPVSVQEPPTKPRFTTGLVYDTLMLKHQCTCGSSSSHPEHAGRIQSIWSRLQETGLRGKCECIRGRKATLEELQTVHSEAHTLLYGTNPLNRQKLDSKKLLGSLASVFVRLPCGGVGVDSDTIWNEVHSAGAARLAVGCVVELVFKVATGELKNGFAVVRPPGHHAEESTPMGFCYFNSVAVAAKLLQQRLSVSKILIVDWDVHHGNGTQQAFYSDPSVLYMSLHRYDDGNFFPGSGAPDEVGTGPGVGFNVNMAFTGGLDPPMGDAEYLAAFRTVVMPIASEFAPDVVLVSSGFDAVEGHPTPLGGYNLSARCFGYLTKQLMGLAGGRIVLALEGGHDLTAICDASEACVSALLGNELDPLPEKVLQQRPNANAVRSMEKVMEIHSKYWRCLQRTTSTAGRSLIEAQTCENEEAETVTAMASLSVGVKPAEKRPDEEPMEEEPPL
Histone deacetylase 1, sequence (Q13547 whole entry): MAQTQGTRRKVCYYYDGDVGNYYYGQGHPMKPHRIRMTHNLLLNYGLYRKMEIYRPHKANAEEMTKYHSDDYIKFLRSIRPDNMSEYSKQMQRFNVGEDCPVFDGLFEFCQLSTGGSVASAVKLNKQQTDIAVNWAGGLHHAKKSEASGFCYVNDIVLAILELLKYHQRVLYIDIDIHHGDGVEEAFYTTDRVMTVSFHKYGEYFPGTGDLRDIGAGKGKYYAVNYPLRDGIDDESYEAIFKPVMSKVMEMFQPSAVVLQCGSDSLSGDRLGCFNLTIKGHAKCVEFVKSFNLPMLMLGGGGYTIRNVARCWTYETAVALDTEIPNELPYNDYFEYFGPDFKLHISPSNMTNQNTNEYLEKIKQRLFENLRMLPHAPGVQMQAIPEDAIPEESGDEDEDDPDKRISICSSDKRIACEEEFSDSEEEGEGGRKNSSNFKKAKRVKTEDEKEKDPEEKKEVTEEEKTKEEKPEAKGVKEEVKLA

Compound: Nc1ccccc1NC(=O)/C=C/c1ccc(-c2nnc(Cc3c[nH]c4ccccc34)o2)cc1
IC50 [1]: 1.5 µM
IC50 [2]: > 20 µM
IC50 [3]: > 20 µM

Compound: Nc1ccccc1NC(=O)/C=C/c1ccc(-c2nnc(Cc3ccc4ccccc4c3)o2)cc1
IC50 [1]: 2.4 µM
IC50 [2]: > 20 µM
IC50 [3]: > 20 µM

Compound: Nc1ccccc1NC(=O)/C=C/c1ccc(Cc2nnc(Cc3cccc4ccccc34)o2)cc1
IC50 [1]: 4.1 µM
IC50 [2]: > 20 µM
IC50 [3]: > 20 µM

Compound: O=C(CCCCCCC(=O)Nc1ccccc1)NO [VORINOSTAT]
Activity [26]: Active
Activity [24]: 48%

Compound: O=C(NO)c1ccc(-c2nnc(Cc3cccc4ccccc34)o2)cc1
IC50 [1]: 9.9 µM
IC50 [2]: > 20 µM
IC50 [3]: 4.1 µM

Compound: Nc1ccccc1NC(=O)c1ccc(CNC(=O)OCc2cccnc2)cc1 [ENTINOSTAT]
Activity [8]: 47%

More lines, in order of falling IC50 [1], values ahead:

IC50 [1]: 1 µM
IC50 [2]: > 20 µM
IC50 [3]: > 20 µM
Compound: Nc1ccccc1NC(=O)/C=C/c1ccc(-c2nnc(Cc3cccc4ccccc34)o2)cc1
Activity [4]: Dose-dependent effect

IC50 [1]: 0.8 µM
IC50 [2]: > 20 µM
IC50 [3]: 0.06 µM
Compound: O=C(/C=C/c1ccc(-c2nnc(Cc3cccc4ccccc34)o2)cc1)NO

IC50 [1]: 0.6 µM
IC50 [2]: 15.2 µM
IC50 [3]: 0.03 µM
Compound: O=C(/C=C/c1ccc(-c2nnc(Cc3c[nH]c4ccccc34)o2)cc1)NO

IC50 [1]: 0.3 µM
IC50 [2]: > 20 µM
IC50 [3]: 16.1 µM
Compound: Nc1ccccc1NC(=O)c1ccc(-c2nnc(Cc3cccc4ccccc34)o2)cc1
Activity [4]: Dose-dependent effect

IC50 [1]: 0.2 µM
IC50 [2]: > 20 µM
IC50 [3]: 8.9 µM
IC50 [11]: 23.6 µM
IC50 [13]: 6.7 µM
IC50 [14]: 29.8 µM
IC50 [15]: 19.6 µM
IC50 [16]: 20.4 µM
IC50 [21]: 1.6 µM
Compound: Nc1ccccc1NC(=O)c1ccc(Cc2nnc(Cc3cccc4ccccc34)o2)cc1
Activity [5]: Active
Activity [6]: Active
Activity [7]: Dose-dependent effect
Activity [4]: Dose-dependent effect
Activity [8]: 45%
IC50 [9]: 43.3 µM
IC50 [10]: 17.4 µM
IC50 [12]: 24.7 µM
IC50 [17]: 1.8 µM
IC50 [18]: 2.8 µM
IC50 [19]: 2 µM
IC50 [20]: 1.8 µM
inhibition at 2.5 µM [22]: 75%

IC50 [1]: 0.2 µM
IC50 [2]: > 20 µM
IC50 [3]: 0.03 µM
IC50 [11]: 29.5 µM
IC50 [13]: 5.1 µM
IC50 [14]: 33.6 µM
IC50 [15]: 18.4 µM
IC50 [16]: 50 µM
IC50 [21]: 2.2 µM
Compound: O=C(/C=C/c1ccc(Cc2nnc(Cc3cccc4ccccc34)o2)cc1)NO
Activity [7]: Dose-dependent effect
Activity [23]: 74%
Activity [24]: 58%
Activity [4]: Dose-dependent effect
IC50 [9]: 45 µM
IC50 [10]: 24 µM
IC50 [12]: 21.3 µM
IC50 [17]: 7.8 µM
IC50 [18]: 6 µM
IC50 [19]: 4.1 µM
IC50 [20]: 2.6 µM
inhibition [25]: Active

IC50 [1]: 0.2 µM
IC50 [2]: 7.8 µM
IC50 [3]: 1.2 µM
Compound: O=C(NO)c1ccc(Cc2nnc(Cc3cccc4ccccc34)o2)cc1
Activity [5]: Active
Activity [7]: Dose-dependent effect
